From ChEMBL document CHEMBL4368876, “Synthesis of d-(+)-camphor-based N-acylhydrazones and their antiviral activity” (Medchemcomm, 2018)

Key:
Vaccinia virus = assay: Antiviral activity against Vaccinia virus Copenhagen infected in African green monkey Vero cells assessed as inhibition of viral replication after 4 days by neural red dye-based spectrophotometric method; assay type: functional, organism-based, Orthopoxvirus vaccinia
[1] = Cytotoxicity against African green monkey Vero cells assessed as reduction in cell viability after 4 days by neural red dye-based spectrophotometric method; settings: chlorocebus sabaeus
In short: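 Vero cell monolayers in DMEM with 2% fetal serum were given serial dilutions of compound, with no virus added. After 4 days the cells were stained with neutral red for 2 h, unbound dye was washed out and the cells were lysed. OD was read at 490 nm. CC50 in μM was derived from the OD data; three independent experiments, mean ± 95% confidence interval.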

[2] = Cytotoxicity against MDCK cells assessed as reduction in cell viability after 48 hrs by MTT assay; assay type: cell-based, Canis lupus familiaris; settings: dog
In short: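 MDCK cells were exposed to three-fold dilutions of compound in MEM (top 300–400 μg mL-1) for 48 h at 36 °C in 5% CO2, then washed twice with PBS. MTT ([…] in PBS) was added for 1 h and formazan was dissolved in DMSO. OD was read at 535 nm. Triplicate wells per concentration; CC50 was taken from OD versus concentration.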

Influenza A virus = assay: Antiviral activity against Influenza A virus (A/Puerto Rico/8/34(H1N1)) infected in MDCK cells assessed as reduction in virus titer pretreated with cells for 1 hr followed by viral infection for 1 hr and subsequent unbound virion washout measured after 24 to 48 hrs by hemagglutination test; assay type: functional, organism-based, A/Puerto Rico/8/1934(H1N1)
In short: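 MDCK cells pre-incubated 1 h at 36 °C with compound in MEM containing 1 μg mL−1 trypsin, then infected with A/Puerto Rico/8/34 (H1N1), moi 0.01, for 1 h. Unbound virus washed off, then 24 h at 36 °C, 5% CO2. Supernatant titre read by hemagglutination after 48 h passage in MDCK, as % of untreated control. Triplicate wells; IC50 calculated.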

[3] = Selectivity index, ratio of CC50 for MDCK cells to IC50 for Influenza A virus (A/Puerto Rico/8/34(H1N1)) infected in MDCK cells; assay type: toxicity, cell-based; settings: dog, read-out: Ratio CC50/IC50
[4] = Selectivity index, ratio of CC50 for African green monkey Vero cells to IC50 for Vaccinia virus Copenhagen infected in African green monkey Vero cells; assay type: toxicity; settings: read-out: Ratio CC50/IC50
Orthopoxvirus = assay: Antiviral activity against Orthopoxvirus assessed as reduction in viral replication; assay type: functional, organism-based
[5] = Influenza A virus, A/Puerto Rico/8/1934(H1N1), MDCK, read-out: IC50
[6] = Orthopoxvirus vaccinia, Copenhagen, Vero, 96 h, read-out: IC50

CC12C=CC3(O1)C(C(=O)N1c4ccccc4SC13)C2C(=O)N/N=C1\C[C@H]2CC[C@]1(C)C2(C)C (mixture of isomers)
IC50 (Vaccinia virus; vero): Not Active | CC50 at 96 h [1]: 67.2 µM | CC50 at 48 h [2]: 123 µM | IC50 (Influenza A virus; [5]): 36 µM | selectivity ratio [3]: 3

CC1(C)[C@@H]2CC[C@@]1(C)/C(=N/NC(=O)c1ccc(Br)cc1)C2
IC50 (Vaccinia virus; [6]): 11.1 µM | CC50 at 96 h [1]: 288 µM | selectivity ratio [4]: 26 | CC50 at 48 h [2]: > 822 µM | IC50 (Influenza A virus; [5]): 219 µM | selectivity ratio [3]: 4

CC1(C)[C@@H]2CC[C@@]1(C)/C(=N/NC(=O)c1ccco1)C2
IC50 (Vaccinia virus; [6]): 38.7 µM | CC50 at 96 h [1]: 285 µM | selectivity ratio [4]: 7 | CC50 at 48 h [2]: 1090 µM | IC50 (Influenza A virus; [5]): 325 µM | selectivity ratio [3]: 3

CC(N)C12CC3CC(CC(C3)C1)C2 (stereo not given) [RIMANTADINE]
IC50 (Influenza A virus; [5]): 67 µM | selectivity ratio [3]: 5

CC(=O)N/N=C1\C[C@H]2CC[C@]1(C)C2(C)C
IC50 (Vaccinia virus; vero): Not Active | CC50 at 96 h [1]: > 250 µM

NC12CC3CC(CC(C3)C1)C2 [AMANTADINE]
IC50 (Influenza A virus; [5]): 64 µM | selectivity ratio [3]: 4

Nc1ccn(C[C@@H](CO)OCP(=O)(O)O)c(=O)n1 [CIDOFOVIR]
selectivity ratio [4]: 12

CCN1CC23C=CC(O2)C(C(=O)N/N=C2\C[C@H]4CC[C@]2(C)C4(C)C)C3C1=O (mixture of isomers)
IC50 (Vaccinia virus; vero): Not Active | CC50 at 96 h [1]: > 250 µM | CC50 at 48 h [2]: 775 µM | IC50 (Influenza A virus): Not Active

CC1CCN(CC(=O)N[C@@H]2C[C@H]3CC[C@]2(C)C3(C)C)CC1
IC50 (Orthopoxvirus): 2.5 µM

CC1(C)[C@@H]2CC[C@@]1(C)/C(=N/NC(=O)c1cccs1)C2
IC50 (Vaccinia virus; vero): Not Active | CC50 at 96 h [1]: 362 µM | CC50 at 48 h [2]: 1030 µM | IC50 (Influenza A virus): Not Active

CC12C=CC3(O1)C(C(=O)N1CCCOC13)C2C(=O)N/N=C1\C[C@H]2CC[C@]1(C)C2(C)C (mixture of isomers)
IC50 (Vaccinia virus; vero): Not Active | CC50 at 96 h [1]: > 250 µM | CC50 at 48 h [2]: > 721 µM | IC50 (Influenza A virus; [5]): 481 µM | selectivity ratio [3]: 2

CC1(C)[C@@H]2CC[C@@]1(C)/C(=N/NC(=O)c1ccccc1)C2
IC50 (Vaccinia virus; [6]): 5.1 µM | CC50 at 96 h [1]: 1430 µM | selectivity ratio [4]: 280 | CC50 at 48 h [2]: > 1050 µM | IC50 (Influenza A virus; [5]): 201 µM | selectivity ratio [3]: 5

CC1(C)[C@@H]2CC[C@@]1(C)/C(=N/NC(=O)C(F)(F)F)C2
IC50 (Vaccinia virus; vero): Not Active | CC50 at 96 h [1]: > 250 µM | CC50 at 48 h [2]: > 1080 µM | IC50 (Influenza A virus): Not Active

COCCN1CC23C=CC(O2)C(C(=O)N/N=C2\C[C@H]4CC[C@]2(C)C4(C)C)C3C1=O (mixture of isomers)
IC50 (Vaccinia virus; vero): Not Active | CC50 at 96 h [1]: > 250 µM | CC50 at 48 h [2]: 719 µM | IC50 (Influenza A virus): Not Active

CC12C=CC3(O1)C(C(=O)N1CCSC13)C2C(=O)N/N=C1\C[C@H]2CC[C@]1(C)C2(C)C (mixture of isomers)
IC50 (Vaccinia virus; vero): Not Active | CC50 at 96 h [1]: > 250 µM

CCCC(=O)N/N=C1\C[C@H]2CC[C@]1(C)C2(C)C
IC50 (Vaccinia virus; [6]): 69.8 µM | CC50 at 96 h [1]: 854 µM | selectivity ratio [4]: 12 | CC50 at 48 h [2]: > 1190 µM | IC50 (Influenza A virus; [5]): 794 µM | selectivity ratio [3]: 2

CC1(C)[C@@H]2CC[C@@]1(C)[C@H](OC(=O)CCN1CCOCC1)C2
IC50 (Orthopoxvirus): 3.5 µM

NC(=O)c1ncn([C@@H]2O[C@H](CO)[C@@H](O)[C@H]2O)n1 [RIBAVIRIN]
CC50 at 48 h [2]: > 2130 µM | IC50 (Influenza A virus; [5]): 30 µM | selectivity ratio [3]: 71

CC12C=CC3(CN(Cc4ccccc4)C(=O)C3C1C(=O)N/N=C1\C[C@H]3CC[C@]1(C)C3(C)C)O2 (mixture of isomers)
IC50 (Vaccinia virus; vero): Not Active | CC50 at 96 h [1]: > 250 µM | CC50 at 48 h [2]: 227 µM | IC50 (Influenza A virus; [5]): > 72 µM | selectivity ratio [3]: 3

CC12C=CC3(CN(c4ccccc4)C(=O)C3C1C(=O)N/N=C1\C[C@H]3CC[C@]1(C)C3(C)C)O2 (mixture of isomers)
IC50 (Vaccinia virus; [6]): 6.2 µM | CC50 at 96 h [1]: 600 µM | selectivity ratio [4]: 97 | CC50 at 48 h [2]: 277 µM | IC50 (Influenza A virus; [5]): 22 µM | selectivity ratio [3]: 12
